Screens (PubChem BioAssay)
In the library only some 3.9% were active in any assay of this set; here they are far more common.
OX1R antag-1 = blocks the human orexin 1 receptor. O43613. OX1R-expressing cells, FRET antagonist read-out. inhibition, % at 6.6 µM. hit rate 1.8% among 330,000. AID 485270; in the data active = inhibition mostly above about 38%, no sharp cut-off; inactive = mostly below about 40%;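 also: 0% = agonist challenge alone and 100% = reference antagonist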
Target sequence (O43613 whole entry, looked up): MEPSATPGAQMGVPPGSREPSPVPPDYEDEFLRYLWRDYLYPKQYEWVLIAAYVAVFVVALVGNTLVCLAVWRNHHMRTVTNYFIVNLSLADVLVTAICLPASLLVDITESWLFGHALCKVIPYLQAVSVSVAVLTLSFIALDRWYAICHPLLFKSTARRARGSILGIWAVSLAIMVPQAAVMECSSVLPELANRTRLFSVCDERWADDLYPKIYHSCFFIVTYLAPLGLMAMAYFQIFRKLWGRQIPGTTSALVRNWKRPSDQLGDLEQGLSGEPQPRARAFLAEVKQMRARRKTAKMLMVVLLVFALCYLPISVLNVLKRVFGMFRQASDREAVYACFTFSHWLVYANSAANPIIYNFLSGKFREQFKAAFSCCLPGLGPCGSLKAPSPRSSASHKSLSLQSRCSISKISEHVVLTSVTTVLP
OX1R antag-2 = antagonists of human orexin 1 receptor | O43613 | CHO/OX1R cells, Fluo-8 calcium fluorescence, orexin A | inhibition, % at 5 µM | hit rate 0.43% among 330,000;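 active = inhibition above its plate's threshold, mean inhibition of all tested compounds on the plate plus 3 SD, cut at about 37% in these data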;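 also: 0% = orexin A challenge wells and 100% = SB-334867-A antagonist wells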
TAAR1 agonist = agonists of human TAAR1. Q96RJ0. CHO RD-HGA16 TAAR1, Fluo-8 calcium fluorescence; vehicle wells 0%, saturating PEA agonist 100%. activation, % at 3 µM. hit rate 0.99% among 360,000. AID 624467;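 active = activation above the mean activation of all test compounds in the run plus 3 SD, cut at about 38% in these data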
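Assay system – CHO-derived RD-HGA16 cells with stable Gα16 and human TAAR1 · Compound dosing – one-point dosing at 3 µM (nominal) · Incubation – 17-24 h seeding, 75 min 37 °C dye, 30 min RT · Measured by – kinetic Fluo-8 calcium fluorescence · Control set – DMSO vehicle as 0%, PEA at EC100 as 100% · Repeats – single well for each compound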
TAAR1 antagonist = human TAAR1 antagonism | CHO RD-HGA16 TAAR1, Fluo-8 calcium fluorescence, antagonist | AID 624466 | inhibition, % at 3 µM | hit rate 1.5% among 360,000;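 active = inhibition above a per-plate cutoff, the mean inhibition of test compounds on that plate plus 3 SD, cut at about 49% in these data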;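 also: 0% = DMSO plus EC80 beta-PEA response and 100% = DMSO alone without agonist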
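Test system: RD-HGA16 CHO cells with stable hTAAR1 and Gα16 / Probe or stimulus: EC80 β-phenethylamine stimulus / Times: seeding 17-24 h prior, 75-min 37 °C, 30-min RT dye loading / Detection: Fluo-8 calcium-sensitive fluorescence / Read-out basis: % inhibition scaled between DMSO and EC80 PEA controls / Repeats: singlicate, one well per test compound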
CHO parental Ca = signal in parental CHO cells, OX1R antagonist counter-screen | hit rate 0.63% among 330,000 | AID 463079 | parental CHO-K1, ATP-induced calcium, Fluo-8 fluorescence | inhibition, % at 5.6 µM;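 active = inhibition above that plate's mean sample inhibition plus 3 SD, cut at about 26% in these data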;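 also: 0% = ATP-challenged DMSO wells and 100% = DMSO wells without ATP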
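Assay system – parental CHO cells · Reagent – ATP stimulus · Detection – intracellular calcium via Fluo-8 no-wash fluorescent dye · Evaluation – percent inhibition of ATP-evoked calcium rise, normalized to controls · Controls – ATP wells versus no-ATP DMSO wells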
OX1R Fluo8 conf = confirmation of human orexin 1 receptor antagonists | shares compounds with OX1R antag-2 | inhibition, % at 5 µM | CHO/OX1R cells, orexin A calcium Fluo-8 fluorescence | hit rate 38% among 1,100; in the data active = inhibition above about 29%;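 also: 0% = agonist challenge alone and 100% = reference antagonist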
CHO Ca counter = signal in parental CHO cells, OX1R antagonist counter-screen. shares compounds with OX1R antag-2. parental CHO-K1, ATP-induced calcium, Fluo-8 fluorescence. inhibition, % at 5.6 µM. hit rate 9.3% among 1,100. AID 492965;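 active = inhibition above a per-plate limit, the mean inhibition of that plate's test compounds plus 3 SD, cut at about 25% in these data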;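 also: 0% = ATP challenge with DMSO and 100% = DMSO without ATP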
Active calls of the source: *; · = not tested or not shown.

SMILES	OX1R antag-1	OX1R antag-2	TAAR1 agonist	TAAR1 antagonist	CHO parental Ca	OX1R Fluo8 conf	CHO Ca counter
COc1ccc(CCNc2c(C)c(C)nc3ncnn23)cc1	11	45*	10	21	16	25	77*
CCC(NC(=O)c1cc(COc2cc(C)c(Cl)c(C)c2)on1)c1ccncc1 (stereo not given)	17	42*	43*	35	17	27	7
Fc1ccc2c(c1)Sc1ccc(Cl)cc1CC2N1CCN(CCC2OCCO2)CC1 (stereo not given)	6	38	5	8	16	8	-2
CCc1nc2ccc(C(=O)NCc3ccc(OC)cc3)cn2c1N(CC)CCOC	·	·	0	-15	·	·	·
O=C(/C=C/c1ccccc1)c1ccc2c(c1)OCO2	6	-14	1	-20	-21	·	·
N#CCc1ccc(NC(=O)Nc2cccc(Cl)c2)cc1	40	36	28	15	13	18	34*
COc1ccc(C2=CC(=O)N(Nc3ccccc3)C2=O)cc1	20	5	33	-3	6	·	·
Cc1ccc(S(=O)(=O)N2CC(O)C[C@H]2C(=O)OCC(=O)c2ccccc2)cc1 (stereo not given in full)	6	-9	3	3	-9	·	·
COc1cc2c(cc1OC)CN(C(=O)Cn1ccccc1=O)CC2	8	51*	·	·	-3	1	-1
NS(=O)(=O)c1cccc(NC(=O)Nc2ccc(Cl)cc2)c1	32	30	27	14	27	23	20
COCCCN1C(=O)C(CC(=O)NCC2CCCCC2)CC(C(=O)N2CCOCC2)=C1C (stereo not given)	·	·	2	-9	·	·	·
Fc1ccc2nc(Nc3nc4c(F)cccc4s3)sc2c1	41	68*	3	-8	-13	51*	0
Cn1c(CCCOc2ccc(Cl)cc2Cl)nnc1SCC(=O)Nc1nccs1	14	38	12	6	3	7	-5
COc1ccc(C(C(=O)NCc2ccccc2)n2c(=O)c(-c3ccco3)nc3ccccc32)cc1 (stereo not given)	·	·	-1	-15	·	·	·
Cc1ccc(C(C#N)c2ccc(C(=O)c3ccc(F)cc3)cc2)cc1 (stereo not given)	43	33	8	41	29	1	9
COc1cc(-c2cc(=O)c3ccc(O)cc3o2)cc(OC)c1OC	·	·	1	2	·	·	·
CCCCOc1ccc(S(=O)(=O)N2CCCCCC2)cc1	-1	42	2	-6	5	-14	13
CC(C)C[C@H]1CN(CCCC[C@H]2CNC(=O)C(=O)N2CC2CCCCC2)C(=O)C(=O)N1CCc1ccccc1	·	·	1	-23	·	·	·
Cc1ccc(-c2csc(=Nc3cccnc3)n2CCCn2ccnc2)cc1C	49	-15	6	-2	-22	·	·
COc1ccc(C(=O)NNC(=O)C(=O)Nc2cccc3ccccc23)cc1	2	26	2	-2	7	-1	-5
CCc1c(C)sc(NC(=S)Nc2nc(C)cc(C)n2)c1C(=O)OC	37	40	3	6	-21	45*	-13
CC12CCC(=O)C=C1CCC1C2C(O)CC2(C)C1CCC2(O)C(=O)COC(=O)COCC(=O)O (stereo not given)	·	·	1	-18	·	·	·
CCOC(=O)c1c(-c2ccc(-c3ccccc3)cc2)csc1NC(=O)CNCCN(C)C	8	31	15	23	16	36*	12
CCOC(=O)CSc1nnc(-c2ccc(NS(=O)(=O)c3ccc(C)cc3)cc2)o1	17	30	18	21	14	36*	27*
NC(=O)c1ccc(N2CCN(c3ccccc3F)CC2)c([N+](=O)[O-])c1	28	24	4	2	20	7	22
Cc1nn(-c2ccccc2)c(C)c1NC(=O)COC(=O)c1ccccc1	2	-7	6	12	-12	·	·
Brc1ccccc1-n1nnc(-c2nccs2)n1	22	45	14	13	-12	7	-8
COC(=O)C1=C(C)N(C)C(=NCc2ccc(OC)cc2)NC1c1cccc(C(F)(F)F)c1 (stereo not given)	·	·	13	-6	·	·	·
